Test results taken from ChEMBL document CHEMBL2169747, “Synthesis and biological properties of highly sequence-specific-alkylating N-methylpyrrole-N-methylimidazole polyamide conjugates” (J Med Chem, 2012).

Experiments:
[1] = system: A549; assay: Upregulation of BTG2 gene expression in human A549 cells at 26 nM after 12 hrs by microarray analysis relative to control; format: functional
In short: (§1)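 4 ×10^5 A549 cells seeded per 60 mm dish and treated 12 h with conjugate (21, 26, 34 or 100 nM) in medium; control medium contained 0.1% DMSO, with conjugates added as 0.1% DMSO solutions. Whole human genome (~25 000 genes) expression profiled by microarray against the DMSO control. A549 culture: RPMI-1640 with 10% heat-inactivated FBS, penicillin/streptomycin, 37 °C, 5% CO2.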

[2] = system: A549; assay: Downregulation of CTTNBP2 gene expression in human A549 cells at 26 nM after 12 hrs by microarray analysis relative to control; format: functional
In short: (§2)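 A549 cells, 4 × 10^5 per 60 mm dish, were exposed to conjugate for 12 h in medium with 0.1% DMSO; vehicle control was 0.1% DMSO. Whole human genome (~25 000 genes) expression was profiled by microarray and expression compared with the control.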

[3] = system: A549; assay: Downregulation of HIST1H2AC gene expression in human A549 cells at 26 nM after 12 hrs by microarray analysis relative to control; format: functional; in short: as §2
[4] = system: A549; assay: Upregulation of HES2 gene expression in human A549 cells at 26 nM after 12 hrs by microarray analysis relative to control; format: functional; in short: as §1
[5] = system: A549; assay: Downregulation of Q8N570 gene expression in human A549 cells at 26 nM after 12 hrs by microarray analysis relative to control; format: functional
In short: (§3)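 A549 cells (RPMI-1640, 10% heat-inactivated FBS, penicillin/streptomycin, 37 °C, 5% CO2) seeded at 4 × 10^5 per 60 mm dish. Exposed 12 h to conjugate at 21, 26, 34 or 100 nM in medium with 0.1% DMSO, against 0.1% DMSO control. Whole-genome (~25 000 genes) expression profiled by microarray.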

[6] = system: Mus musculus; assay: Toxicity in BALB/c nu/nu mouse at 1.6 mg/kg, iv administered as liposomal conjugate for 14 days; format: organism-based; set-up: dose 1.6 mg/kg, route intravenous; details: in vivo, 336 h
In short: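 Pre-test in male BALB/c-nu/nu mice without xenografts. Naked conjugate was dissolved in 100% DMSO and given ip at 0.50 mg/kg (12.5 μg/mouse). Liposomal conjugate (0.33 mg/mL in 17 mM lipid, hydrated with water and sonicated) was given iv at 1.6 mg/kg (41 μg/mouse), 125 μL single dose.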

[7] = system: A549; assay: Downregulation of SUPT3H gene expression in human A549 cells at 34 nM after 12 hrs by microarray analysis relative to control; format: functional; in short: as §3
[8] = system: A549; assay: Downregulation of GPX6 gene expression in human A549 cells at 34 nM after 12 hrs by microarray analysis relative to control; format: functional; in short: as §2
[9] = system: A549; assay: Upregulation of NP_997213.1 gene expression in human A549 cells at 34 nM after 12 hrs by microarray analysis relative to control; format: functional; in short: as §1
[10] = system: A549; assay: Downregulation of Q8N570 gene expression in human A549 cells at 34 nM after 12 hrs by microarray analysis relative to control; format: functional; in short: as §3
[11] = system: A549; assay: Downregulation of SMYD3 gene expression in human A549 cells at 34 nM after 12 hrs by microarray analysis relative to control; format: functional; in short: as §3
[12] = system: A549; assay: Upregulation of CDKN1A gene expression in human A549 cells at 34 nM after 12 hrs by microarray analysis relative to control; format: functional; in short: as §1
[13] = system: A549; assay: Upregulation of GLS2 gene expression in human A549 cells at 34 nM after 12 hrs by microarray analysis relative to control; format: functional; in short: as §1

SMILES | fold change (FC) [1] | fold change (FC) [2] | fold change (FC) [3] | fold change (FC) [4] | fold change (FC) [5] | Activity [6] | fold change (FC) [7] | fold change (FC) [8] | fold change (FC) [9] | fold change (FC) [10] | fold change (FC) [11] | fold change (FC) [12] | fold change (FC) [13]
CC(=O)Nc1cn(C)c(C(=O)Nc2cc(C(=O)Nc3cc(C(=O)NCCC(=O)Nc4cc(C(=O)NCCCC(=O)Nc5cc(C(=O)NCCC(=O)Nc6cn(C)c(C(=O)Nc7ccc8[nH]c(C(=O)N9CC(CCl)c%10c9cc(O)c9ccccc%109)cc8c7)n6)n(C)c5)n(C)c4)n(C)c3)n(C)c2)n1 (racemic) | 10.1 | 0.36 | 0.362 | 9.4 | 0.283 | Non-toxic | – | – | – | – | – | – | –
CC(=O)Nc1cn(C)c(C(=O)Nc2cn(C)c(C(=O)Nc3cc(C(=O)NCCC(=O)Nc4cc(C(=O)NCCCC(=O)Nc5cn(C)c(C(=O)NCCC(=O)Nc6cn(C)c(C(=O)Nc7ccc8[nH]c(C(=O)N9CC(CCl)c%10c9cc(O)c9ccccc%109)cc8c7)n6)n5)n(C)c4)n(C)c3)n2)n1 (racemic) | – | – | – | – | – | – | 0.231 | 0.322 | 6 | 0.186 | 0.291 | 7.8 | 6.7
